This is an account of results in ChEMBL document CHEMBL1125833, “Anxiolytic properties of certain annelated [1,2,4]triazolo[1,5-c]pyrimidin-5(6H)-ones” (J Med Chem, 1991).

In general, IC50 refers to the point on the concentration scale where inhibition reaches its midpoint. High values mean a need for much substance, low ones inhibition by little substance. One may read the ED50 as the midpoint of the dose-response relation. By inhibition in vivo is commonly meant the drop in the measured response relative to a control, in per cent. Low values mean a response near the control, high ones a response far below the control.

The target in test [1] is GABA-A receptor; anion channel. The test is described as follows: Displacement of [3H]flunitrazepam (FNZ) from GABA-A benzodiazepine receptor in rat forebrain. For orientation: Loss of bound radioactivity is the signal in a displacement assay; it reports binding, not function.
For test [2], the species on record is Rattus norvegicus. The test is described as follows: Anxiolytic response measured by antagonism of pentylenetetrazole discriminative stimuli in rats. The class given is functional. The method, boiled down: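 Rats trained to discriminate a subconvulsant dose of pentylenetetrazole (PTZ) from vehicle. Test compound given 30 min before the PTZ dose. Antagonism of the PTZ stimulus is scored as the anxiolytic response. ED50 values by probit analysis, with 95% confidence limits.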

Test [3] addresses GABA-A receptor; anion channel (Rattus norvegicus) (UniProt O09028+P15431+P18506+P18508+P19969+P20236+P23574+P23576+P28471+P28473+P30191+P62813+P63079+P63138+Q91ZM7+Q9ES14). The test is described as follows: GABA ratio measured by the IC50 in the absence of GABA compared to the IC50 in the presence of GABA in rats. The method, boiled down:
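Modified [3H]flunitrazepam binding in rat forebrain, with IC50 measured with and without GABA. Ratio = IC50 without GABA divided by IC50 with GABA.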

The target in test [4] is GABA-A receptor; anion channel. The test is described as follows: Displacement of [3H]flunitrazepam from GABA-A Benzodiazepine receptors in rat forebrain.
In test [5] the test system is Rattus norvegicus. The test is described as follows: Compound tested for its effect on Nonconflict (VI) operant responding of rats at a dose of 30.0 mg/Kg administered perorally. The class given is functional. The method, boiled down:
(§1)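 Cook-Davidson conflict procedure in rats given oral doses. Rats lever-press for milk reward with shock (conflict, FR) and without shock (nonconflict, VI). Value is % change in response rate, with significance set at P < 0.05. The minimally effective oral dose is taken as the dose raising conflict responding or lowering VI responding.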

The test system of test [6] is Rattus norvegicus. The experiment in a line: Compound tested for its effect on conflict (FR) operant responding of rats at a dose of 30.0 mg/Kg administered perorally. The class given is functional. The essentials: as §1
Test [7] concerns Rattus norvegicus. The experiment in a line: Minimal effective oral dose to cause increase in conflict response in rats after po administration. In kind it is functional. The essentials:
as §1

Test [8] deals with Rattus norvegicus. The experiment in a line: Interaction with ethanol in Rotarod performance at a dose of 0 mg/Kg in rats. The class given is functional. The method, boiled down: (§2)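 Rotorod test of ethanol interaction in male Wistar (Crl:(WI)BR) rats, 130–160 g. Vehicle or test compound (0, 1, 3, 10 mg/kg) given orally 30 min before ethanol. Graded ethanol doses given ip 30 min before rotorod testing. Ethanol ED50 reported with confidence limits, P < 0.05.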
Background: The rotarod test checks motor coordination on a turning rod.

The subject of test [9] is Rattus norvegicus. The test is described as follows: Interaction with ethanol in Rotarod performance at a dose of 1 mg/Kg in rats. The class given is functional. The method, boiled down: as §2
The subject of test [10] is Rattus norvegicus. The test is described as follows: Interaction with ethanol in Rotarod performance at a dose of 3 mg/Kg in rats. The class given is functional. The essentials: as §2
Test [11] concerns Rattus norvegicus. The experiment in a line: Compound tested for its effect on Nonconflict (VI) operant responding of rats at a dose of 3.0 mg/Kg administered perorally. The class given is functional. The method, boiled down: as §1
Test [12] has as its system Rattus norvegicus. The test is described as follows: Compound tested for its effect on conflict (FR) operant responding of rats at a dose of 10.0 mg/Kg administered perorally. The class given is functional. The method, boiled down: as §1
Test [13] relates to Rattus norvegicus. The test is described as follows: Compound tested for its effect on conflict (FR) operant responding of rats at a dose of 3.0 mg/Kg administered perorally. In kind it is functional. The essentials:
as §1

The test system of test [14] is Rattus norvegicus. The experiment in a line: Compound tested for its effect on Nonconflict (VI) operant responding of rats at a dose of 1.0 mg/Kg administered perorally. The class given is functional. The essentials: as §1
Test [15] relates to Rattus norvegicus. The experiment in a line: Compound tested for its effect on Nonconflict (VI) operant responding of rats at a dose of 10.0 mg/Kg administered perorally. In kind it is functional. The method, boiled down:
as §1

In test [16] the test system is Rattus norvegicus. The test is described as follows: Minimal effective oral dose to cause ethanol interaction in rats. In kind it is functional. The essentials:
as §2

In test [17] the test system is Rattus norvegicus. The test is described as follows: Interaction with ethanol in Rotarod performance at a dose of 10 mg/Kg in rats. The class given is functional. The essentials: as §2
Test [18] relates to Rattus norvegicus. The test is described as follows: Compound tested for its effect on conflict (FR) operant responding of rats at a dose of 1.0 mg/Kg administered perorally. The class given is functional. The essentials:
as §1

Test [19] relates to Rattus norvegicus. The test is described as follows: Compound tested for its effect on Nonconflict(VI) operant responding of rats at a dose of 10.0 mg/kg administered perorally. The class given is functional. The following applies: route oral. The method, boiled down:
as §1

The test system of test [20] is Rattus norvegicus. The test is described as follows: Compound tested for its effect on Nonconflict(VI) operant responding of rats at a dose of 3.0 mg/kg administered perorally. In kind it is functional. The note with it: route oral. The essentials: as §1
Test [21] concerns Rattus norvegicus. The test is described as follows: Compound tested for its effect on Nonconflict(VI) operant responding of rats at a dose of 30.0 mg/kg administered perorally. The following applies: route oral. The class given is functional. The essentials:
as §1

Test [22] relates to Rattus norvegicus. The test is described as follows: Compound tested for its effect on conflict(FR) operant responding of rats at a dose of 10.0 mg/kg administered perorally. The class given is functional. The following applies: route oral. The essentials: as §1
For test [23], the system named is Rattus norvegicus. The experiment in a line: Compound tested for its effect on conflict(FR) operant responding of rats at a dose of 3.0 mg/kg administered perorally. In kind it is functional. The note with it: route oral. The method, boiled down:
as §1

The subject of test [24] is Rattus norvegicus. The experiment in a line: Compound tested for its effect on conflict(FR) operant responding of rats at a dose of 30.0 mg/kg administered perorally. In kind it is functional. The following applies: route oral. The essentials: as §1
Test [25] relates to Rattus norvegicus. The experiment in a line: Minimal effective oral dose to cause VI response decrement in rats. The class given is functional. The method, boiled down:
as §1

In test [26] the test system is Rattus norvegicus. The experiment in a line: Compound tested for its effect on conflict (FR) operant responding of rats at a dose of 30.0 mg/Kg administered perorally. The class given is functional. The essentials:
as §1

In test [27] the test system is Rattus norvegicus. The test is described as follows: Anxiolytic response at 30 mg/Kg measured by antagonism of pentylenetetrazole discriminative stimuli in rats. The class given is functional.

In turn, `O=C(Cc1ccccc1)N1CCc2nc(O)n3nc(-c4ccccc4F)nc3c2C1` yielded an IC50 in [1] of 140 nM.
For `Oc1nc2c(c3nc(-c4ccc[nH]4)nn13)CN(Cc1ccccc1)CC2`, in test [1], the 50% inhibitory concentration (IC50) worked out at 7.6 nM. This compound also had an ED50 in the test listed under Rattus norvegicus [2] of 17.3 mg/kg. Further, in test [3], the GABA ratio amounted to 1.65.
As to `O=C1C2C=Nc3ccccc3C2=NN1c1ccccc1` (stereo not given) [CGS-8216], the IC50 in test [4] was 0.45 nM. Besides, the GABA ratio in test [3] is 0.82.
The compound `Cc1ccc(S(=O)(=O)N2CCc3nc(O)n4nc(-c5ccccc5F)nc4c3C2)cc1` returned an IC50 in test [1] of 1.77 nM. Besides, in test [3], the GABA ratio came to 0.99.
For the compound `Oc1nc2c(c3nc(-c4ccccc4F)nn13)CCCC2`, in test [1], the IC50 was found to be 1.7 nM. The “Change in response rate” value turned out to be 1% in the test on Rattus norvegicus [5] and 132% with Rattus norvegicus [6]. In the test filed under Rattus norvegicus [2], it took a dose of 2.4 mg/kg to reach the 50% effect level (ED50). The compound also gave an MED in the test with Rattus norvegicus [7] of 30 mg/kg.
As to `Oc1nc2c(c3nc(-c4ccccc4F)nn13)CNCC2`, the IC50 in test [1] stood at 442 nM.
In test [1], `Oc1nc2c(c3nc(-c4ccccc4)nn13)CN(Cc1ccccc1)CC2` had an IC50 of 2.19 nM. For the same compound, the median effective dose (ED50) stood at 1320 mg/kg in the test with Rattus norvegicus [8]; 984 mg/kg in the test on Rattus norvegicus [9]; 832 mg/kg in the test with Rattus norvegicus [10]; 2.6 mg/kg in the test listed under Rattus norvegicus [2]; 563 mg/kg in the test on Rattus norvegicus [17]. The “Change in response rate” value was -4% in the test with Rattus norvegicus [11]; 367% in the test on Rattus norvegicus [12]; 167% in the test on Rattus norvegicus [13]; 0% with Rattus norvegicus [14]; 12% in the test with Rattus norvegicus [15]; 35% in the test with Rattus norvegicus [18]. Besides, the MED with Rattus norvegicus [16] turned out to be 1 mg/kg; in the test on Rattus norvegicus [7], 3 mg/kg. In addition, the GABA ratio in [3] is 1.4.
Consider `CN1C(=O)CN=C(c2ccccc2)c2cc(Cl)ccc21` [DIAZEPAM], for which the “Change in response rate” value with Rattus norvegicus [19] is reported as 30%; in the test on Rattus norvegicus [20], 4%; in the test with Rattus norvegicus [21], -2%; in the test on Rattus norvegicus [22], 425%; in the test on Rattus norvegicus [23], 159%; in the test with Rattus norvegicus [24] it was 257%. The compound also registered an ED50 in the test filed under Rattus norvegicus [2] of 1.23 mg/kg. Besides, the MED in the test with Rattus norvegicus [25] was found to be 10 mg/kg; with Rattus norvegicus [16], 5 mg/kg; with Rattus norvegicus [7] it was 10 mg/kg.
For `O=C1C2C=Nc3ccccc3C2=NN1c1ccc(Cl)cc1` (stereo not given) [CGS-9896], in the test filed under Rattus norvegicus [2], the 50% effect level (ED50) was put at a dose of 2.3 mg/kg. In addition, the MED is 30 mg/kg in the test on Rattus norvegicus [16] and 10 mg/kg in the test with Rattus norvegicus [7].
In [1], `O=C(Nc1ccccc1)N1CCc2nc(O)n3nc(-c4ccccc4F)nc3c2C1` displayed a 50% inhibitory concentration (IC50) of 67 nM.
Still for that read-out and setting: as for `NC(Cc1ccccc1)C(=O)N1CCc2nc(O)n3nc(-c4ccccc4F)nc3c2C1` (stereo not given), the figure is greater than 100 nM.
As for `Oc1nc2c(c3nc(-c4ccccc4F)nn13)CN(Cc1cccnc1)CC2`, the IC50 in test [1] is 0.74 nM. Also, the “Change in response rate” value with Rattus norvegicus [19] is -21%; in the test with Rattus norvegicus [20], -8%; in the test with Rattus norvegicus [22] it was 322%; with Rattus norvegicus [23], 129%. This compound also gave an ED50 in the test listed under Rattus norvegicus [2] of 3.65 mg/kg. Moreover, the MED with Rattus norvegicus [25] and in the test on Rattus norvegicus [7] was 10 mg/kg in each case. Further, the GABA ratio in test [3] came to 1.4.
Take `Oc1nc2c(c3nc(-c4ccccc4F)nn13)CCCCC2`: the IC50 in test [1] was determined as 7.2 nM. Also, the “Change in response rate” value with Rattus norvegicus [11] was 11%; in the test on Rattus norvegicus [5], 49%; in the test with Rattus norvegicus [12], 232%; in the test with Rattus norvegicus [13], 79%; in the test on Rattus norvegicus [26], 236%; in the test on Rattus norvegicus [15] it was 53%. In the test listed under Rattus norvegicus [2], this compound yielded an ED50 of 4.4 mg/kg. In addition, the MED with Rattus norvegicus [25] and in the test with Rattus norvegicus [7] was 10 mg/kg each time.
Turning to `COC(=O)CN1CCc2nc(O)n3nc(-c4ccccc4F)nc3c2C1`, the IC50 in [1] is 27 nM. Moreover, testing at 30 mg/kg with Rattus norvegicus [27] gave an inhibition in vivo of 12%. The GABA ratio in test [3] amounted to 1.06.
Compound `Oc1nc2c(c3nc(-c4ccccc4Cl)nn13)CN(Cc1ccccc1)CC2` displayed an IC50 in test [1] of 1.7 nM. For the same compound, the “Change in response rate” value is reported as -40% with Rattus norvegicus [11], 58% in the test with Rattus norvegicus [13], 1% in the test with Rattus norvegicus [14] and 18% in the test with Rattus norvegicus [18]. In the test filed under Rattus norvegicus [2], it took a dose of 0.5 mg/kg to reach the 50% effect level (ED50). Besides, the MED with Rattus norvegicus [25] and in the test on Rattus norvegicus [7] was 3 mg/kg each time. The GABA ratio in [3] was 1.4.
